STAT1 act: STAT1 signaling activators, primary screen, cell-based, HTS, luciferase reporter. NIH 3T3 STAT1-luciferase reporter, IFN-gamma, luminescence; 100% = IFN-gamma alone, no compound. activation (% of control), % at 5.5 µM. 200,000 tested, 2.6% active. AID 932, 2007;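 active means activation above the screen-wide mean activation plus 3 SD, cut at about 130% in these data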
FLuc inhib CS: firefly luciferase enzyme inhibitors, primary screen, artefact control for luciferase-based inhibitor screens, biochemical, luminescence, ATPLite; inhibition, % at 10 µM; 200,000 tested, 1.5% active; Luciferin 4-monooxygenase (Photinus pyralis), P08659; 10 min;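 active means inhibition above about 50% when tested at 10 µM, limit read from the data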
Target sequence (P08659 whole entry, looked up): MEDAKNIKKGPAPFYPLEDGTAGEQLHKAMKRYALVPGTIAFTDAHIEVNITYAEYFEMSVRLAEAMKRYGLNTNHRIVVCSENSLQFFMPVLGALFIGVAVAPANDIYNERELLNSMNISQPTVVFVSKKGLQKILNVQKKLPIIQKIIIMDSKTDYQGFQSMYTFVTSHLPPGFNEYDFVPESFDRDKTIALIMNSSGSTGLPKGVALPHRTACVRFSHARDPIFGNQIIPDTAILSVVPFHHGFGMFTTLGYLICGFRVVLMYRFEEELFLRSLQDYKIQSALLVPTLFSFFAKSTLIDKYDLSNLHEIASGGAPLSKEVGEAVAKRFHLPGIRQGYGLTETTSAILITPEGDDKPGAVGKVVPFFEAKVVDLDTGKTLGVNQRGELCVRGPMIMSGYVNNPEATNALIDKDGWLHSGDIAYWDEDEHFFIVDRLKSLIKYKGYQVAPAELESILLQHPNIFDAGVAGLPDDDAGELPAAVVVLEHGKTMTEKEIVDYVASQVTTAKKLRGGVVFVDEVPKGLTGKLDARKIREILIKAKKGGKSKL
SDO1 yeast rescue: growth rescue of sdo1-depleted yeast, primary screen, S. cerevisiae, bone marrow failure model; S. cerevisiae sdo1-depleted JHY4D growth rescue, OD600 30 h; hits give high values; pdr5 snq2 efflux-pump mutant strain; AID 817, 2007; z-score at 10 µM; 140,000 tested, 0.21% active;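 active means z-score above 3 at both the 24 hr and the 30 hr optical density reads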
NF-kB neuron act: activators of NF-kB expression in neurons, primary screen, cell-based, HTS. 190,000 tested, 1.6% active. human neuronal cells, NF-kB reporter expression; hits give high values. AID 1239, 2008. fold change at 12.5 µM; in the data active means fold change above about 3.3
FLuc stim CS: FLuc activators, initial screening, artefact control for FLuc-dependent activation tests, biochemical, ATPlite luminescence. Luciferin 4-monooxygenase (Photinus pyralis), P08659. ATPlite luciferase biochemical, 10 min; 0 = ATP-free wells, 1 = DMSO control. activation factor at 10 µM. 200,000 tested, under 10 active. AID 1027, 2008;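 active means luciferase activation factor, scaled between plate controls, of at least 2 with compound at 10 µM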
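Assay system: Luciferase/luciferin detection reagent, cell-free biochemical luciferase assay / Read-out: luciferase activation / Benchmarks: No-ATP low control, compound-free enzyme-plus-ATP high control / Medium: PBS buffer for ATP / Detection: luminescence measurement of luciferase light output / Schedule: 10 min at ambient temperature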
APP 5'UTR act: activators of APP 5'UTR luciferase reporter, primary screen, SH-SY5Y cells | 190,000 tested, 1% active | activation, % at 2 µM | SH-SY5Y APP 5'UTR luciferase reporter, luminescence; zero percent = DMSO vehicle wells;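 active means activation above a set limit, based on mean plus 3 SD of controls, cut at about 140% in these data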
Large screens that a line does not name were inactive. A selection: hits, their analogues and other compounds. The true share with any hit is near 4.3%.

CCc1n[n+](CC(=O)c2ccccc2)c(N)s1	FLuc inhib CS 69.5, APP 5'UTR act 141.5 (no result: SDO1 yeast rescue)
Cc1ccc2cc(/C=N/Nc3nc4ccccc4[nH]3)c(Cl)nc2c1	FLuc inhib CS 94
Cc1ccc(NC(=O)Cn2nnc(C(=O)NCc3ccco3)c2N)cc1	none
O=C(NCC1OCCCN1S(=O)(=O)c1cc(F)ccc1F)C(=O)NC1CCCCCC1 (configuration not stated)	STAT1 act 138 (no result: SDO1 yeast rescue)
O=C(O/N=C1/CCCc2occc21)c1ccccc1	FLuc inhib CS 70
CCN(CC)CCn1nc2c3c(cccc3c1=O)-c1ccccc1-2	STAT1 act 230 (no result: SDO1 yeast rescue)
COc1ccc(N=C2S/C(=C\c3cc(C)n(C)c3C)C(=O)N2CC(C)C)cc1	none
CCN(Cc1ccncc1)C(=O)CCc1nnc(CCC2CCCCC2)o1	none (no result: SDO1 yeast rescue)
COC(=O)c1nn(-c2ccc3c(c2)CCN3C(C)=O)cc1O	FLuc inhib CS 94
N/C(=N\OC(=O)c1ccco1)c1cccc(Br)c1	FLuc inhib CS 56.0, APP 5'UTR act 136.6
O=C(COC(=O)Cc1ccccc1F)Nc1cccc(F)c1	none (no result: SDO1 yeast rescue)
COc1ccccc1NC(=O)c1ccc(Br)o1	none
O/C(=C\c1ccc2ccccc2n1)c1ccc(O)cc1O	FLuc inhib CS 83, NF-kB neuron act 8.1, APP 5'UTR act 158 (no result: SDO1 yeast rescue)
c1ccc(-c2csc(NNC3=NCCCCC3)n2)cc1	STAT1 act 132
Nc1nnc(SCC(=O)OCC(=O)Nc2ccccc2)s1	none (no result: SDO1 yeast rescue, NF-kB neuron act)
Cc1cc(C(=O)O)ccc1N/C=C1\CCCC(C)C1=O (configuration not stated)	STAT1 act 150, NF-kB neuron act 4, APP 5'UTR act 149
COC(=O)c1cc(CSc2nc3ccccc3[nH]2)oc1C	FLuc inhib CS 53 (no result: APP 5'UTR act)
COc1ccc(C(=O)/C=C/N(C)C)cc1	none
CC(C)(C)C(=O)Nc1ccc2c(c1)-c1cc(NC(=O)C(C)(C)C)ccc1C2	none
COC(CNC(=O)C(=O)NCC1OCCN1C(=O)c1ccc(Cl)cc1)OC (configuration not stated)	none
CCC(=O)N(CC)c1nc(-c2ccc(OC)cc2)cs1	STAT1 act 143
CC(C)CCNC(=O)COC(=O)/C=C/c1ccc2ccccc2n1	none (no result: SDO1 yeast rescue)
CC1CCN(CCCOc2ccc(OCc3ccccc3)cc2)CC1	NF-kB neuron act 5.08
O=c1oc(-c2ccccc2)nc2sc3c(c12)CCC3	none
COc1ccc(-c2cc(COc3ccccc3)on2)cc1	STAT1 act 140 (no result: SDO1 yeast rescue)
Cc1nc2ccccc2c2nc3ccccc3n12	none
Nc1nc(CSc2ccccn2)nc(Nc2ccccc2)n1	STAT1 act 148, NF-kB neuron act 4.7
COc1cc(/C=N/NC(=O)c2cccc([N+](=O)[O-])c2)ccc1OC(=O)c1ccco1	none (no result: SDO1 yeast rescue)
COc1ccc(/C(N)=N/OC(=O)c2ccco2)cc1OC	STAT1 act 148.9 (no result: SDO1 yeast rescue)
OCC(O)/C=N/Nc1nc2ccccc2s1 (configuration not stated)	none (no result: SDO1 yeast rescue)
CC(=O)Nc1ccc(NC(=O)Nc2ccc3c(c2)N(C)C(=O)CS3)cc1	none (no result: SDO1 yeast rescue)
Fc1ccc(Nc2nc3ccccc3s2)cc1	STAT1 act 145.8, NF-kB neuron act 3.31 (no result: SDO1 yeast rescue)
CC(C)Cc1ccc(/C=C/C(=O)NC2CC2)cc1	STAT1 act 147
COC(=O)c1c(NC(C)=O)sc(C(=O)Nc2ccccc2F)c1C	none (no result: SDO1 yeast rescue)
CCOC(=O)c1nn(-c2ccc3c(c2)OCCO3)cc1O	FLuc inhib CS 84, APP 5'UTR act 158 (no result: SDO1 yeast rescue)
CCOC(=O)n1ccc(C(=O)Nc2ccccc2F)n1	none
O=C(Nc1nnc(SCC(=O)N2CCOCC2)s1)c1ccccc1	FLuc inhib CS 92
CCOC(=O)C(C)N1C(=O)S/C(=C/c2cc(C)n(-c3ccncc3)c2C)C1=O (configuration not stated)	none (no result: SDO1 yeast rescue)
CCCOc1ccc(S(=O)(=O)N2CCOCC2)cc1[N+](=O)[O-]	none (no result: SDO1 yeast rescue)
O=C(Nc1ccc(CN2CCOCC2)cc1)c1cc2ccccn2n1	FLuc inhib CS 78
O=C(NC(=S)Nc1ccc(CN2CCOCC2)cc1)c1cc2ccccc2o1	none (no result: SDO1 yeast rescue)
Cc1cn2c(nc(=O)c3cccnc32)s1	none
Cc1ccc(C(=O)Nc2ccc(N3CCCC3)cc2)cc1	STAT1 act 140 (no result: SDO1 yeast rescue)
Clc1ccc2nc(N3CCCCC3)[nH]c2c1	STAT1 act 136.0, NF-kB neuron act 5.32
N/C(=N\OC(=O)c1ccco1)c1cccc([N+](=O)[O-])c1	none (no result: SDO1 yeast rescue)
Cc1cc(C)cc(C(=O)NN2CCOCC2)c1	none
COc1ccc2nc3ccccc3nc2c1	STAT1 act 144 (no result: SDO1 yeast rescue)
CCCCN(CC)CCNC(=O)CN1C(=O)COc2ccc(S(=O)(=O)N3CCCC3)cc21	none
COc1ccc(-c2nnc(-c3ccc(N(C)C)cc3)o2)cc1	none
COc1ccc(-c2nc3ccccc3s2)cc1	FLuc inhib CS 92, APP 5'UTR act 169 (no result: SDO1 yeast rescue)
CN(C)C(=O)c1nc2ccc(Cl)cn2c1CN1CCCC(OCc2ccccc2)C1 (configuration not stated)	none (no result: SDO1 yeast rescue)
O=C(NC12CC3CC(CC(C3)C1)C2)c1ccc(-c2ccc(Cl)cc2)o1	STAT1 act 130
CCCCC(CCC(=O)Nc1cc([N+](=O)[O-])ccc1O)C(=O)O (configuration not stated)	none (no result: SDO1 yeast rescue, NF-kB neuron act)
CC(=O)c1cccc(NC(=O)c2cnn3ccccc23)c1	STAT1 act 129.2, NF-kB neuron act 3.36 (no result: APP 5'UTR act)
O=C(Cc1sc(Nc2ccccc2)nc1-c1ccccc1)NCc1ccccn1	STAT1 act 130.4 (no result: SDO1 yeast rescue)
COC(=O)c1ccc(CNC(=O)COC(=O)COc2ccc(OC)cc2)cc1	none (no result: SDO1 yeast rescue)
COc1ccc(-c2nnc(SCC(=O)Nc3cccc(Cl)c3)o2)cc1	APP 5'UTR act 213.7
Cc1ccccc1-c1nnc(-c2cccs2)o1	STAT1 act 144 (no result: SDO1 yeast rescue)
O=C(Nc1ccc2nc(-c3cccnc3)[nH]c2c1)C1CCCCC1	FLuc inhib CS 63.7
O=C(O)c1cccnc1SCC(=O)N1CCCCCC1	none
O=C(O)Cc1ccc(S(=O)(=O)Nc2ccccc2C(=O)O)cc1	none (no result: SDO1 yeast rescue)
Cc1ccccc1Nc1nnc(SCC2CCCCO2)s1 (configuration not stated)	STAT1 act 129, FLuc inhib CS 60, NF-kB neuron act 6.1, APP 5'UTR act 146
CCOc1ccc(NC(=O)Nc2cccs2)cc1	FLuc inhib CS 83, NF-kB neuron act 4.5 (no result: APP 5'UTR act)
Oc1oc(-c2ccco2)nc1C=Nc1ccccc1	none
CC(C)CNC(=O)c1ccccc1NC(=O)/C=C/c1cccc([N+](=O)[O-])c1	none
CCC(C(=O)NC1CCCCC1)n1c(SCc2cccc(F)c2)nc2ccncc21 (configuration not stated)	none
C=CCn1c(=O)n(C(=O)OCC)c2cc(Br)ccc21	none (no result: SDO1 yeast rescue)
